Measurements collected from several papers.
Each line is one published result; the experiments were not run side by side.
Target: Misshapen-like kinase 1 (MINK1, Homo sapiens, UniProt Q8N4C8)

| SMILES | assay | setting | quantity | value |
| --- | --- | --- | --- | --- |
| CO[C@@H](C)c1c(Nc2ccc([C@H](N(C)C(=O)C3CCS(=O)(=O)CC3)C(F)(F)F)cc2)cnc2cc(Cl)nn12 | cell-free assay, competition with immobilised ligand | 1 µM | remaining binding | 100% |
| CC(C)(O)[C@H]1CC[C@H](Nc2ccc3ncc(-c4cccc(C(F)(F)F)c4)n3n2)CC1 | enzyme activity, inhibitor | 1 µM | remaining activity | 97% |
| Cc1ccc(C(=O)NCc2ccsc2)cc1C#Cc1cn(C(C)C)c2ncnc(N)c12 | enzyme activity, inhibitor | 1 µM | activity vs control | 84% |
| Cn1c(=O)n(-c2ccc(C(C)(C)C#N)cc2)c2c3cc(-c4cnc5ccccc5c4)ccc3ncc21 | enzyme activity, inhibitor | 10 µM | remaining activity | 75% |
| COc1cc2ncnc(Nc3ccc(Oc4ccccc4)c(C)c3C)c2cc1OC | enzyme activity, inhibitor | 1 µM | inhibition | -1% |
| COc1cc(-c2cn(C3CCc4c(F)cccc4N(CC(F)(F)F)C3=O)nn2)ccc1-n1cnc(C)c1 (stereo not shown) | cell-free assay, competition with immobilised ligand | 1 µM | remaining binding | 84% |
| CNC(=O)c1cc(Oc2ccc(NC(=O)Nc3ccc(Cl)c(C(F)(F)F)c3)cc2)ccn1 | enzyme activity, inhibitor | 10 µM | inhibition | 75% |
| CN(C)C1CCN(CC#Cc2nn(C3CCCC3)c3nc(NCc4ccccc4)ncc23)C1 (stereo not shown) | enzyme activity, inhibitor, FRET | 1 µM | inhibition | 17% |
| CCS(=O)(=O)c1cc2cc(C[C@@](O)(CC(C)(C)c3ccc(F)cc3C(N)=O)C(F)(F)F)[nH]c2cn1 | cell-free assay, competition with immobilised ligand | 1 µM | remaining binding | 79% |
| CN1CC(Oc2cnc(C#N)cc2-c2ccn3nc(NC(=O)C4CC4)cc3c2)C1 | enzyme activity, inhibitor | 1 µM | inhibition | 13% |
| COc1cc(Nc2cnc(C#N)c(O[C@H](C)CN(C)C)n2)ncc1-c1cnn(C)c1 | enzyme activity, inhibitor, radiometric | 10 µM | remaining activity | 67% |
| O=C1Nc2ccc(Cl)cc2C1=Cc1cc(Cl)c(O)c(Cl)c1 | cell-free assay | 0.5 µM | remaining signal | 22.4% |
| CCCOc1ccc(OC)c(F)c1C(=O)c1ccc(C(=O)N[C@@H]2CNC[C@H]2NC(=O)c2ccc3[nH]ncc3c2)cc1 | enzyme activity, inhibitor | 10 µM | remaining activity | 96% |
| COc1ccc(COc2ccc(Cc3cnc(N)nc3N)cc2OC)cc1 | cell-free assay | 0.5 µM | remaining signal | 86.5% |
| CCCS(=O)(=O)Nc1ccc(F)c(C(=O)c2c[nH]c3ncc(-c4ccc(Cl)cc4)cc23)c1F | enzyme activity, inhibitor | 1 µM | inhibition | < 20% |
| FC(F)(F)Oc1cccc(-c2cnc3ccc(-c4ccncc4)nn23)c1 | enzyme activity, inhibitor, radiometric | 5 µM | activity vs control | 63% |

| SMILES | assay | setting | quantity | value |
| --- | --- | --- | --- | --- |
| COc1cc(-c2cc(-c3ccc(N4CCNCC4)cc3)cnc2N)cc(OC)c1OC | enzyme activity, inhibitor | 0.1 µM | inhibition | 74% |
| O=C(Nc1cnn(-c2csc(C(=O)NC3COC3)c2)c1)Nc1c(F)cccc1Cl | enzyme activity, inhibitor | 5 µM | remaining activity | 62.2% |
| C[C@@H]1CN(c2cc(-c3n[nH]c4ccc(OC5(C)CC5)cc34)ncn2)C[C@H](C)O1 | cell-free assay, competition with immobilised ligand | 0.1 µM | remaining binding | 84% |
| COc1cc(/C=C/C(=O)CC(=O)/C=C/c2ccc(O)c(OC)c2)ccc1O | enzyme activity, inhibitor | 1 µM | activity vs control | 78% |
| Cc1cc(NC(=O)c2cccc3cc(-c4cccc5[nH]nc(N)c45)ccc23)ccc1F | enzyme activity, inhibitor | 0.1 µM | activity vs control | 110% |
| Cc1ccc(Nc2nccc(N(C)c3ccc4c(C)n(C)nc4c3)n2)cc1S(N)(=O)=O | enzyme activity, inhibitor | 10 µM | inhibition | 80% |
| O=C(NCc1ncc(C(F)(F)F)cc1Cl)c1ccc2c(c1)C1(CCS(=O)(=O)CC1)[C@@H](C1CC1)N2S(=O)(=O)c1ccc(F)cc1 | cell-free assay, competition with immobilised ligand | 1 µM | remaining binding | 85% |
| COc1cc2c(Nc3ccc(Br)cc3F)ncnc2cc1OCC1CCN(C)CC1 | cell-free assay | 0.5 µM | remaining signal | 81.5% |
| CCN(CC)CCNC(=O)c1c(C)[nH]c(/C=C2\C(=O)Nc3ccc(F)cc32)c1C | enzyme activity, inhibitor | 0.3 µM | inhibition | 48% |
| N#CC1(c2ccccn2)CCN(Cc2cc(C(=O)N3CCCC3)c(=O)n3ccccc23)CC1 | cell-free assay, competition with immobilised ligand | 1 µM | remaining binding | 89% |
| FC(F)c1nc2ccccc2n1-c1nc(N2CCOCC2)nc(N2CCOCC2)n1 | enzyme activity, inhibitor | 10 µM | remaining activity | 102% |
| COc1ccc2c(c1)O[C@@H](c1ccc(OC)c(OC)c1)C[C@H]2NC(=O)C1(c2ccc3c(c2)OC(F)(F)O3)CC1 | cell-free assay, competition with immobilised ligand | 1 µM | remaining binding | 77% |
| CC(C)(C)c1nc2c(s1)c1nc(N)ncc1c1ccc(NS(=O)(=O)c3c(F)cccc3F)c(F)c12 | enzyme activity, inhibitor, radiometric | 1 µM | remaining activity | 90% |
| Cc1nc(C2CCN(C(=O)c3ccc(OC(F)(F)F)cc3N)CC2)c2ncc(N3CCN(C)CC3)cc2n1 | cell-free assay, competition with immobilised ligand | 1 µM | remaining binding | 93% |
| Cc1cnc(NC2CCOCC2)nc1-n1cnc(C(=O)NC(CN)c2cc(F)cc(Cl)c2)c1 (stereo not shown) | enzyme activity, inhibitor, radiometric | 1 µM | remaining activity | 103% |
